We go through two compounds from publication PMC6139073 (Cancer research, 2018).

The test system of data set [1] is FZD1/2. Kind of data set: FZD1/2 immunohistochemistry. The data set is classed as in vivo, human. The note with it: run-in and concurrent arms combined; H-score over 50 positive. In a few lines:
(§1)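 Tumour biopsies from the expansion cohort (20 patients with metastatic irinotecan- and oxaliplatin-refractory CRC on MEK inhibitor plus Wnt-modulator combination); two core biopsies per patient, taken pre- and post-treatment. IHC with hematoxylin counterstain; brown membrane/cytoplasmic staining was scored positive. H-score (0–300) was derived from the proportion and intensity of stained tumour cells in the predominant compartment. Values over 50 were positive, and results were summarised descriptively.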

The conditions of data set [2]: in vivo; cited from earlier work.
The conditions of data set [3]: in vivo; cited from earlier work. This is another data set of the same source.
Data set [4] deals with p-ERK. Briefly: p-ERK immunohistochemistry. The format is in vivo, human. As to conditions: run-in and concurrent arms combined; H-score over 50 positive. A digest of the protocol: as §1
A short description of data set [5]: Plasma pharmacokinetics in patients. The format is in vivo, human.
For data set [6] the following is noted: single agent; cited from earlier work.
Data set [7] concerns advanced BRAF V600E or V600K mutated melanoma. The note with it: single agent, cited from earlier work.

Structures are written as SMILES.

Take `Cn1cnc2c(F)c(Nc3ccc(Br)cc3Cl)c(C(=O)NOCCO)cc21` [selumetinib]: in data set [1], the “patients positive for FZD1/2 post-treatment” value is on record as 11 out of 15. Also, in data set [2], the “Visual changes, patients” value was 12%; the dose limiting toxicity entry is “grade 3 acneiform rash and pleural effusion”. Further, the “mean half-life (t½)” value in data set [3] is reported as 5 to 8 h. Also, the “patients positive for p-ERK post-treatment” value in data set [4] was 14 out of 15. In addition, in data set [5] (day -7 vs C1D1), the “difference in pharmacokinetics of selumetinib given alone versus with CsA” value is on record as “no substantial difference”. Also, in data set [5] (human, plasma, oral), the concentration peaked (Cmax) at 1250 ng/mL. Also, in data set [5] (human, plasma, oral, 75 mg), the highest level (Cmax) was 1550 ng/mL and the half-life is 6.4 h. The “Recommended Phase II Dose (RP2D)” value in data set [6] is recorded as 100 mg BID.
For `CC(=O)Nc1cccc(-n2c(=O)n(C3CC3)c(=O)c3c(Nc4ccc(I)cc4F)n(C)c(=O)c(C)c32)c1` [trametinib], the median progression-free survival in data set [7] (vs 1.5 in comparator, p < 0.001) is given as 4.8 mos. The 6-month survival rate in data set [7] (vs 67% in comparator) was 81%.
